Reference: ChEMBL document CHEMBL1124180, “Asymmetric synthesis and properties of the enantiomers of the antibacterial agent 7-(3-aminopyrrolidin-1-yl)-1-(2,4-difluorophenyl)-1,4-dihydro-6- fluoro-4-oxo-1,8-naphthyridine-3-carboxylic acid hydrochloride” (J Med Chem, 1988)
≈ marks a conversion by molar mass, not a printed value.

What was measured:
Acinetobacter sp. = experiment: In vitro activity against Acinetobacter sp.(CMX 669).; format: functional
How it was run: (§1)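 MIC determined by agar dilution on brain-heart infusion agar under aerobic conditions.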

Prevotella bivia = experiment: In vitro activity against t Bacteroides bivius(B 6140); format: functional
How it was run: (§2)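 Anaerobic MICs measured by agar dilution on Wilkins-Chalgren agar.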

Prevotella disiens = experiment: In vitro activity against Bacteroides disiens (ATCC 29426); format: functional
How it was run: (§3)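 MIC determined under anaerobic conditions on Wilkins-Chalgren agar.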

Phocaeicola vulgatus [1] = experiment: In vitro activity against Bacteroides vulgatus(792); format: functional; how it was run: as §3
Phocaeicola vulgatus [2] = experiment: In vitro activity against Bacteroides vulgatus(SFBC 2375); format: functional; how it was run: as §3
Bacteroides fragilis [3] = experiment: In vitro activity against Bacteroides fragilis (105AT25285); format: functional; how it was run: as §3
Bacteroides fragilis [4] = experiment: In vitro activity against Bacteroides fragilis (784); format: functional; how it was run: as §3
Bacteroides fragilis [5] = experiment: In vitro activity against Bacteroides fragilis (SFM2906A); format: functional; how it was run: as §3
Bacteroides fragilis [6] = experiment: In vitro activity against Bacteroides fragilis (SFM2929-1); format: functional; how it was run: as §3
Bacteroides fragilis [7] = experiment: In vitro activity against Bacteroides fragilis (SFM2975-7); format: functional; how it was run: as §3
Bacteroides fragilis [8] = experiment: In vitro activity against Bacteroides fragilis (UC-2); format: functional; how it was run: as §3
Hoylesella loescheii = experiment: In vitro activity against Bacteroides loescheii (ATCC 15930).; format: functional; how it was run: as §3
[9] = tested on: Bacteroides thetaiotaomicron; experiment: In vitro activity against Bacteroides thetaiotaomicron (SFM2975-2); format: functional; how it was run: as §3
[10] = tested on: Bacteroides thetaiotaomicron; experiment: In vitro activity against Bacteroides thetaiotaomicron (106); format: functional; how it was run: as §3
[11] = tested on: Bacteroides thetaiotaomicron; experiment: In vitro activity against thetaiotaomicron (ATCC 29741); format: functional; how it was run: as §2
Clostridioides difficile [12] = experiment: In vitro activity against Clostridium difficile (ATCC 9689); format: functional
Clostridium perfringens [13] = experiment: In vitro activity against Clostridium perfringens (104AT13124); format: functional
Clostridium perfringens [14] = experiment: In vitro activity against Clostridium perfringens (788); format: functional
Clostridium perfringens [15] = experiment: In vitro activity against Clostridium perfringens (SFBC 2026); format: functional
Clostridioides difficile [16] = experiment: In vitro activity against Clostridium difficile (ATCC 17857); format: functional
Thomasclavelia ramosa = experiment: In vitro activity against Clostridium romosum (7); format: functional
Enterococcus faecium = experiment: In vitro activity against Enterococcus faecium (ATCC 8043).; format: functional; how it was run: as §1
Escherichia coli [17] = experiment: In vitro activity against Escherichia coli (DC-2); format: functional
How it was run: (§4)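 MIC for aerobic bacteria, measured on brain-heart infusion agar.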

Escherichia coli [18] = experiment: In vitro activity against Escherichia coli (H560); format: functional; how it was run: as §4
Escherichia coli [19] = experiment: In vitro activity against Escherichia coli (KNK437); format: functional; how it was run: as §4
Escherichia coli [20] = experiment: In vitro activity against Escherichia coli (SS).; format: functional; how it was run: as §4
Escherichia coli [21] = experiment: In vitro activity against Escherichia coli Juhl; format: functional; how it was run: as §4
Fusobacterium = experiment: In vitro activity against Fusobacterium sp.(GS-10); format: functional; how it was run: as §3
Klebsiella aerogenes = experiment: In vitro activity against Enterobacter aerogenes (ATCC 13048).; format: functional; how it was run: as §1
Fusobacterium nucleatum = experiment: In vitro activity against Fusobacterium nucleatum (ATCC 25586); format: functional; how it was run: as §3
Klebsiella pneumoniae = experiment: In vitro activity against Klebsiella pneumoniae (ATCC 8045).; format: functional; how it was run: as §1
Micrococcus luteus [22] = experiment: In vitro activity against Micrococcus luteus (ATCC 4698); format: functional; how it was run: as §1
Micrococcus luteus [23] = experiment: In vitro activity against Micrococcus luteus (ATCC 9341); format: functional; how it was run: as §1
Parvimonas micra [24] = experiment: In vitro activity against Peptostreptococcus micros (ATCC 33270).; format: functional; how it was run: as §3
[25] = tested on: Peptostreptococcus anaerobius; experiment: In vitro activity against Peptostreptococcus anaerobius (ATCC 27337); format: functional; how it was run: as §3
[26] = tested on: Peptoniphilus asaccharolyticus; experiment: In vitro activity against Peptococcus asaccharolyticus (ATCC 14963).; format: functional; how it was run: as §3
Finegoldia magna = experiment: In vitro activity against Peptococcus magnus (ATCC 29328); format: functional; how it was run: as §3
Peptostreptococcus = experiment: In vitro activity against Peptostreptococcus sp.(TB-11); format: functional
How it was run: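 MIC for anaerobic bacteria, measured on Wilkins-Chalgren agar.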

Providencia stuartii = experiment: In vitro activity against Providencia stuartii (CMX 640); format: functional; how it was run: as §1
Cutibacterium acnes = experiment: In vitro activity against Propionibacterium acnes (132); format: functional; how it was run: as §3
Pseudomonas aeruginosa [27] = experiment: In vitro activity against Pseudomonas aeruginosa (A5007).; format: functional; how it was run: as §1
Pseudomonas aeruginosa [28] = experiment: In vitro activity against Pseudomonas aeruginosa (BMH10); format: functional; how it was run: as §1
Pseudomonas aeruginosa [29] = experiment: In vitro activity against Pseudomonas aeruginosa (K799/WT).; format: functional; how it was run: as §1
Staphylococcus aureus [30] = experiment: In vitro activity against Staphylococcus aureus(45); format: functional; how it was run: as §1
Staphylococcus aureus [31] = experiment: In vitro activity against Staphylococcus aureus (A5177); format: functional; how it was run: as §1
Staphylococcus aureus [32] = experiment: In vitro activity against Staphylococcus aureus(ATCC 6538P); format: functional; how it was run: as §1
Staphylococcus aureus [33] = experiment: In vitro activity against Staphylococcus aureus(CMX 503A); format: functional; how it was run: as §1
Staphylococcus aureus [34] = experiment: In vitro activity against Staphylococcus aureus(CMX 553); format: functional; how it was run: as §1
Staphylococcus aureus [35] = experiment: In vitro activity against Staphylococcus aureus(CMX 686B); format: functional; how it was run: as §1
[36] = tested on: Staphylococcus epidermidis; experiment: In vitro activity against Staphylococcus epidermidis (3519); format: functional; how it was run: as §1
Streptococcus agalactiae = experiment: In vitro activity against Streptococcus agalactiae (CMX 508).; format: functional; how it was run: as §1
Staphylococcus aureus [37] = experiment: In vitro activity against Staphylococcus aureus(45 RAR2); format: functional; how it was run: as §1
Streptococcus equinus = experiment: In vitro activity against Streptococcus bovis (A5169).; format: functional; how it was run: as §1
Streptococcus pyogenes [38] = experiment: In vitro activity against Streptococcus pyogenes (2548 INDUC).; format: functional; how it was run: as §1
Streptococcus pyogenes [39] = experiment: In vitro activity against Streptococcus pyogenes(930 CONST).; format: functional; how it was run: as §1
Streptococcus pyogenes [40] = experiment: In vitro activity against Streptococcus pyogenes (EES61); format: functional; how it was run: as §1
Veillonella parvula = experiment: In vitro activity against Veillonella parvula (ATCC 10790); format: functional; how it was run: as §2
[41] = tested on: Prevotella melaninogenica; experiment: In vitro activity against Bacteroides melaninogenicus (ATCC 25845).; format: functional; how it was run: as §3
[42] = tested on: Bacteroides thetaiotaomicron; experiment: In vitro activity against Bacteroides thetaiotaomicron (ATCC 29742); format: functional; how it was run: as §3
Burkholderia cepacia = experiment: In vitro activity against Pseudomonas cepacia (296I); format: functional; how it was run: as §1
Mus musculus [43] = experiment: In vivo activity against Escherichia coli Juhl(100X LD50), when administered po( each compound tested at 3 doses with 10 animals); format: functional
How it was run: (§5)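 Mice were challenged intraperitoneally with the organism. The compound was given orally as a total dose split into equal portions at 1 and 5 h post-infection. Three doses were used, with 10 animals per dose.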

Mus musculus [44] = experiment: In vivo activity against Escherichia coli Juhl(100X LD50), when administered sc( each compound tested at 3 doses with 10 animals); format: functional
How it was run: (§6)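 Mice were challenged intraperitoneally with the organism. The compound was given subcutaneously as a total dose split into equal portions at 1 and 5 h post-infection. Three doses were used, with 10 animals per dose.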

Mus musculus [45] = experiment: In vivo activity against Pseudomonas aeruginosa A5007 (100X LD50), administered po( each compound tested at 3 doses with 10 animals); format: functional; how it was run: as §5
Mus musculus [46] = experiment: In vivo activity against Pseudomonas aeruginosa A5007 (100X LD50), administered sc ( each compound tested at 3 doses with 10 animals); format: functional; how it was run: as §6
Parvimonas micra [47] = experiment: In vitro activity against Peptostreptococcus micros (ATCC 33270); format: functional; how it was run: as §3
[48] = tested on: Bacteroides thetaiotaomicron; experiment: microbe, parasite or virus in culture; details: ATCC 29741

## Cl.N[C@@H]1CCN(c2nc3c(cc2F)c(=O)c(C(=O)O)cn3-c2ccc(F)cc2F)C1
Acinetobacter sp.
  MIC: 0.1 mg/L
Prevotella bivia
  MIC: 2 mg/L
Prevotella disiens
  MIC: 2 mg/L
Phocaeicola vulgatus [1]
  MIC: 2 mg/L
Phocaeicola vulgatus [2]
  MIC: 1 mg/L
Bacteroides fragilis [3]
  MIC: 2 mg/L
Bacteroides fragilis [4]
  MIC: 2 mg/L
Bacteroides fragilis [5]
  MIC: 2 mg/L
Bacteroides fragilis [6]
  MIC: 2 mg/L
Bacteroides fragilis [7]
  MIC: 4 mg/L
Bacteroides fragilis [8]
  MIC: 2 mg/L
Hoylesella loescheii
  MIC: 4 mg/L
[9]
  MIC: 4 mg/L
[10]
  MIC: 8 mg/L
[11]
  MIC: 8 mg/L
Clostridioides difficile [12]
  MIC: 4 mg/L
Clostridium perfringens [13]
  MIC: 0.25 mg/L
Clostridium perfringens [14]
  MIC: 0.25 mg/L
Clostridium perfringens [15]
  MIC: 0.25 mg/L
Clostridioides difficile [16]
  MIC: 4 mg/L
Thomasclavelia ramosa
  MIC: 2 mg/L
Enterococcus faecium
  MIC: 0.39 mg/L
Escherichia coli [17]
  MIC: 0.39 mg/L
Escherichia coli [18]
  MIC: 0.05 mg/L
Escherichia coli [19]
  MIC: 0.39 mg/L
Escherichia coli [20]
  MIC: 0.01 mg/L
Escherichia coli [21]
  MIC: 0.05 mg/L
Fusobacterium
  MIC: 2 mg/L
Klebsiella aerogenes
  MIC: 0.2 mg/L
Fusobacterium nucleatum
  MIC: 2 mg/L
Klebsiella pneumoniae
  MIC: 0.05 mg/L
Micrococcus luteus [22]
  MIC: 1.56 mg/L
Micrococcus luteus [23]
  MIC: 3.1 mg/L
Parvimonas micra [24]
  MIC: 0.12 mg/L
[25]
  MIC: 0.5 mg/L
[26]
  MIC: 0.25 mg/L
Finegoldia magna
  MIC: 0.5 mg/L
Peptostreptococcus
  MIC: 0.5 mg/L
Providencia stuartii
  MIC: 1.56 mg/L
Cutibacterium acnes
  MIC: 1 mg/L
Pseudomonas aeruginosa [27]
  MIC: 0.39 mg/L
Pseudomonas aeruginosa [28]
  MIC: 0.2 mg/L
Pseudomonas aeruginosa [29]
  MIC: 0.39 mg/L
Staphylococcus aureus [30]
  MIC: 0.1 mg/L
Staphylococcus aureus [31]
  MIC: 0.1 mg/L
Staphylococcus aureus [32]
  MIC: 0.05 mg/L
Staphylococcus aureus [33]
  MIC: 0.1 mg/L
Staphylococcus aureus [34]
  MIC: 0.1 mg/L
Staphylococcus aureus [35]
  MIC: 0.05 mg/L
[36]
  MIC: 0.1 mg/L
Streptococcus agalactiae
  MIC: 0.39 mg/L
Staphylococcus aureus [37]
  MIC: 0.1 mg/L
Streptococcus equinus
  MIC: 0.39 mg/L
Streptococcus pyogenes [38]
  MIC: 0.2 mg/L
Streptococcus pyogenes [39]
  MIC: 0.39 mg/L
Streptococcus pyogenes [40]
  MIC: 0.39 mg/L
Veillonella parvula
  MIC: 0.5 mg/L
[41]
  MIC: 1 mg/L
[42]
  MIC: 8 mg/L
Burkholderia cepacia
  MIC: 6.2 mg/L

## O=C(O)c1cn(C2CC2)c2cc(N3CCNCC3)c(F)cc2c1=O [CIPROFLOXACIN]
Prevotella bivia
  MIC: 2 mg/L (≈ 6.04 µM)
Prevotella disiens
  MIC: 2 mg/L (≈ 6.04 µM)
Phocaeicola vulgatus [1]
  MIC: 8 mg/L (≈ 24.1 µM)
Phocaeicola vulgatus [2]
  MIC: 8 mg/L (≈ 24.1 µM)
Bacteroides fragilis [3]
  MIC: 4 mg/L (≈ 12.1 µM)
Bacteroides fragilis [4]
  MIC: 4 mg/L (≈ 12.1 µM)
Bacteroides fragilis [5]
  MIC: 4 mg/L (≈ 12.1 µM)
Bacteroides fragilis [6]
  MIC: 8 mg/L (≈ 24.1 µM)
Bacteroides fragilis [7]
  MIC: 8 mg/L (≈ 24.1 µM)
Bacteroides fragilis [8]
  MIC: 4 mg/L (≈ 12.1 µM)
Hoylesella loescheii
  MIC: 8 mg/L (≈ 24.1 µM)
Fusobacterium
  MIC: 4 mg/L (≈ 12.1 µM)
Fusobacterium nucleatum
  MIC: 4 mg/L (≈ 12.1 µM)
Mus musculus [43]
  ED50: 1.3 mg/kg
Mus musculus [44]
  ED50: 0.3 mg/kg
Mus musculus [45]
  ED50: 15.1 mg/kg
Mus musculus [46]
  ED50: 4.1 mg/kg
Parvimonas micra [47]
  MIC: 0.5 mg/L (≈ 1.51 µM)
[25]
  MIC: 2 mg/L (≈ 6.04 µM)
[26]
  MIC: 2 mg/L (≈ 6.04 µM)
Finegoldia magna
  MIC: 0.25 mg/L (≈ 0.754 µM)
Peptostreptococcus
  MIC: 2 mg/L (≈ 6.04 µM)
Cutibacterium acnes
  MIC: 2 mg/L (≈ 6.04 µM)
Veillonella parvula
  MIC: 0.25 mg/L (≈ 0.754 µM)
[41]
  MIC: 2 mg/L (≈ 6.04 µM)
[48]
  MIC: 32 mg/L (≈ 96.6 µM)
